The text below walks through data of ChEMBL document CHEMBL1122242, “Phenylenebis(oxy)bis[2,2-dimethylpentanoic acid]s: agents that elevate high-density lipoproteins” (1983).

Common to all, as to type: functional
For test [1], the species on record is Rattus norvegicus. Nature of the test: Hypolipidemic effects(liver weight) in male rats. In outline:
(§1)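 Male rats, 10 per group, fed 7 days on chow with 10% fat (5.5% added peanut oil), 1.5% cholesterol and 0.1% cholic acid. Oral gavage on days 4-7 in 4% acacia, usually 50 mg/kg daily. Fasted overnight, killed day 8, atrial blood into EDTA. Plasma cholesterol, TG and HDL cholesterol (after MnCl2/heparin precipitation) by Autoanalyzer. % change vs controls, Student's t test.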

Test [2] relates to Rattus norvegicus. Briefly: Hypolipidemic effects (low-density lipoprotein (LDL) cholesterol) in male rats; Compound was screening orally at 50 mg/Kg. In outline:
as §1

The species named for test [3] is Rattus norvegicus. Briefly: Hypolipidemic effects(plasma TG) in male rats. A digest of the protocol:
as §1

For test [4], the species on record is Rattus norvegicus. Briefly: Hypolipidemic effects(plasma cholesterol) in male rats. A digest of the protocol: as §1
Test [5] relates to Rattus norvegicus. Nature of the test: Hypolipidemic effects (high-density lipoprotein (HDL) cholesterol) in male rats; Compound was screening orally at 50 mg/Kg. A digest of the protocol: as §1
In test [6] the test system is Rattus norvegicus. Nature of the test: Hypolipidemic effects (high-density lipoprotein (HDL) cholesterol) in male rats;Compound was screening orally at 50 mg/Kg. In outline:
as §1

Take `CC(C)(CCCOc1ccc(S(=O)(=O)CCCC(C)(C)C(=O)O)cc1)C(=O)O`: the Change was 9% in the test listed under Rattus norvegicus [1]; -20% in the test with Rattus norvegicus [2]; 0% in the test listed under Rattus norvegicus [3]; 0% in the test listed under Rattus norvegicus [4]; 93% in the test on Rattus norvegicus [5].
For `COC(=O)C(C)(C)CCCOc1cc(OCCCC(C)(C)C(=O)OC)c(Cl)cc1Cl`, the Change in the test listed under Rattus norvegicus [1], in the test with Rattus norvegicus [2], in the test listed under Rattus norvegicus [3], in the test listed under Rattus norvegicus [4] and in the test with Rattus norvegicus [5] was 0% each time.
Consider `COC(=O)C(C)(C)CCCOc1cc(OCCCC(C)(C)C(=O)OC)cc(-c2ccccc2)c1`, for which the Change was 13% in the test listed under Rattus norvegicus [1]; -42% in the test on Rattus norvegicus [2]; 0% in the test filed under Rattus norvegicus [3]; -41% in the test filed under Rattus norvegicus [4]; 0% in the test with Rattus norvegicus [5].
On to `Cc1ccccc1-c1cc(OCCCC(C)(C)C(=O)O)ccc1OCCCC(C)(C)C(=O)O`, for which the Change in the test listed under Rattus norvegicus [1] was 22%; in the test on Rattus norvegicus [2] it was -52%; in the test listed under Rattus norvegicus [3], 55%; in the test filed under Rattus norvegicus [4], 0%; in the test with Rattus norvegicus [5], 628%.
The corresponding values for `COC(=O)C(C)(C)CCCOc1ccc(OCCCC(C)(C)C(=O)OC)c(C#N)c1C#N` are 0%, 0%, 0%, 0% and 0%.
The corresponding values for `COC(=O)C(C)(C)CCCOc1ccc(Br)c(OCCCC(C)(C)C(=O)OC)c1` are 5%, -52%, 0%, -47% and 26%.
As to `CC(C)(CCCOc1ccc(S(=O)(=O)c2ccc(OCCCC(C)(C)C(=O)O)cc2)cc1)C(=O)O`, the Change in the test filed under Rattus norvegicus [1] is reported as 10%; in the test on Rattus norvegicus [2], 0%; in the test filed under Rattus norvegicus [3] it was 0%; in the test listed under Rattus norvegicus [4], 0%; in the test with Rattus norvegicus [5], 26%.
For the compound `COC(=O)c1c(OCCCC(C)(C)C(=O)OC)cccc1OCCCC(C)(C)C(=O)OC`, the Change in the test filed under Rattus norvegicus [1] is on record as 0%; in the test on Rattus norvegicus [2], 0%; in the test filed under Rattus norvegicus [3], 0%; in the test filed under Rattus norvegicus [4] it was 0%; in the test with Rattus norvegicus [5], 21%.
Take `CC(C)(CCCOc1ccc(Oc2ccc(OCCCC(C)(C)C(=O)O)cc2)cc1)C(=O)O`: the Change is given as 0% in the test listed under Rattus norvegicus [1]; -36% with Rattus norvegicus [2]; 0% in the test listed under Rattus norvegicus [3]; -35% in the test filed under Rattus norvegicus [4]; 0% in the test with Rattus norvegicus [5].
With `COC(=O)C(C)(C)CCCOc1ccc(OCCCC(C)(C)C(=O)OC)c(/C=N/N=C(\N)S)c1`, the Change in the test filed under Rattus norvegicus [1], in the test with Rattus norvegicus [2], in the test listed under Rattus norvegicus [3], in the test listed under Rattus norvegicus [4] and with Rattus norvegicus [5] was 0% throughout.
For `CC(C)(CO)CCCOc1ccc(OCCCC(C)(C)CO)c(-c2ccccc2)c1`, the Change is 30% in the test listed under Rattus norvegicus [1]; -36% in the test on Rattus norvegicus [2]; 0% in the test listed under Rattus norvegicus [3]; 37% in the test filed under Rattus norvegicus [4]; 1105% in the test on Rattus norvegicus [5].
The corresponding values for `COC(=O)C(C)(C)CCCSc1ccc(-c2ccc(SCCCC(C)(C)C(=O)OC)cc2)cc1` are 14%, -39%, 60%, 0% and 245%.
The like results for `COC(=O)C(C)(C)CCCOc1ccc(OCCCC(C)(C)C(=O)OC)c(C=O)c1` were, in that order, 9%, -20%, 0%, 0% and 217%.
On to `COC(=O)C(C)(C)CCCCCOc1ccccc1OCCCCCC(C)(C)C(=O)OC`, for which the Change in the test filed under Rattus norvegicus [1] is 11%; in the test with Rattus norvegicus [2], -19%; in the test listed under Rattus norvegicus [3], 140%; in the test listed under Rattus norvegicus [4], 0%; in the test on Rattus norvegicus [5] it was 276%.
The like results for `Cc1cc(SCCCC(C)(C)C(=O)O)c(C)cc1OCCCC(C)(C)C(=O)O` were, in that order, 14%, -35%, 0%, -20% and 220%.
Turning to `COC(=O)C(C)(C)CCCOc1cc(OC)c(OCCCC(C)(C)C(=O)OC)cc1OC`, the Change is listed as 0% in the test filed under Rattus norvegicus [1], 0% in the test filed under Rattus norvegicus [3], -33% in the test listed under Rattus norvegicus [4] and 39% in the test with Rattus norvegicus [6].
For the compound `CC(C)(CCCOc1ccc(OCCCC(C)(C)C(=O)O)c(Sc2ccccc2)c1)C(=O)O`, the Change is recorded as 14% in the test listed under Rattus norvegicus [1]; -30% in the test on Rattus norvegicus [2]; 44% in the test filed under Rattus norvegicus [3]; 32% in the test filed under Rattus norvegicus [4]; 428% in the test on Rattus norvegicus [5].
The corresponding values for `COC(=O)C(C)(C)CCCOc1ccc(C(=O)c2ccc(OCCCC(C)(C)C(=O)OC)cc2)cc1` are 0%, 0%, 0%, 0% and 0%.
The like results for `CC(C)(CCCOc1ccc(OCCCC(C)(C)C(=O)O)c(Cc2ccccc2)c1)C(=O)O` were, in that order, 14%, -71%, 0%, -44% and 389%.
Consider `CC(C)(CCCOc1ccc([S+]([O-])CCCC(C)(C)C(=O)O)cc1)C(=O)O` (centres undefined), for which the Change in the test listed under Rattus norvegicus [1] is reported as 19%; in the test with Rattus norvegicus [2], -31%; in the test filed under Rattus norvegicus [3] it was 16%; in the test listed under Rattus norvegicus [4], -33%; in the test on Rattus norvegicus [5] it was 289%.
The like results for `COC(=O)C(C)(C)CCCOc1ccc(OCCCC(C)(C)C(=O)OC)c(C(C)(C)C)c1` were, in that order, 11%, -41%, 0%, -34% and 171%.
The corresponding values for `CC(C)(CCCOc1ccc(OCCCC(C)(C)C(=O)O)c([S+]([O-])c2ccccc2)c1)C(=O)O` (centres undefined) are 16%, -58%, -21%, -27% and 599%.
The corresponding values for `COC(=O)c1cc(OCCCC(C)(C)C(=O)OC)cc(OCCCC(C)(C)C(=O)OC)c1` are 0%, 0%, 0%, 0% and 0%.
With `CC(C)(CCCOc1ccc(OCCCC(C)(C)C(=O)O)c(S(=O)(=O)c2ccccc2)c1)C(=O)O`, the Change in the test listed under Rattus norvegicus [1] was 10%; in the test on Rattus norvegicus [2] it was -53%; in the test listed under Rattus norvegicus [3], 35%; in the test listed under Rattus norvegicus [4], -32%; with Rattus norvegicus [5] it was 303%.
Consider `CCOC(=O)C(C)(C)CCCOc1ccc(OCCCC(C)(C)C(=O)OCC)c(-c2ccccc2)c1`, for which the Change in the test listed under Rattus norvegicus [1] is 20%; in the test on Rattus norvegicus [2], -18%; in the test listed under Rattus norvegicus [3] it was 0%; in the test listed under Rattus norvegicus [4], 43%; in the test with Rattus norvegicus [5] it was 536%.
Take `COC(=O)C(C)(C)CCCOc1ccc(C(C)(C)c2ccc(OCCCC(C)(C)C(=O)OC)cc2)cc1`: the Change in the test listed under Rattus norvegicus [1], with Rattus norvegicus [2], in the test filed under Rattus norvegicus [3], in the test filed under Rattus norvegicus [4] and in the test on Rattus norvegicus [5] was 0% each time.
For `COC(=O)C(C)(C)CCCSc1ccc(Cl)c(SCCCC(C)(C)C(=O)OC)c1`, the Change is 0% in the test listed under Rattus norvegicus [1]; -52% in the test with Rattus norvegicus [2]; 0% in the test listed under Rattus norvegicus [3]; -53% in the test listed under Rattus norvegicus [4]; 56% in the test with Rattus norvegicus [5].
With `COC(=O)c1ccc(OCCCC(C)(C)C(=O)OC)cc1OCCCC(C)(C)C(=O)OC`, the Change in the test listed under Rattus norvegicus [1], in the test on Rattus norvegicus [2], in the test filed under Rattus norvegicus [3], in the test filed under Rattus norvegicus [4] and in the test on Rattus norvegicus [5] was 0% each time.
For the compound `CCOC(=O)C(C)(C)CCCCCCOc1ccc(OCCCCCCC(C)(C)C(=O)OCC)cc1`, the Change is reported as 0% in the test filed under Rattus norvegicus [1]; -29% in the test on Rattus norvegicus [2]; 0% in the test filed under Rattus norvegicus [3]; -26% in the test listed under Rattus norvegicus [4]; 0% in the test with Rattus norvegicus [5].
In the case of `COC(=O)C(C)(C)CCCOc1cccc(OCCCC(C)(C)C(=O)OC)c1[N+](=O)[O-]`, the Change is 5% in the test filed under Rattus norvegicus [1]; -43% with Rattus norvegicus [2]; 0% in the test listed under Rattus norvegicus [3]; -33% in the test filed under Rattus norvegicus [4]; 109% in the test on Rattus norvegicus [5].
Regarding `CC(C)(CCCOc1ccc(OCCCC(C)(C)C(=O)O)c(C(F)(F)F)c1)C(=O)O`, the Change in the test listed under Rattus norvegicus [1] was 39%; with Rattus norvegicus [2], -45%; in the test listed under Rattus norvegicus [3] it was 0%; in the test listed under Rattus norvegicus [4] it was 0%; in the test on Rattus norvegicus [5] it was 674%.
In the case of `CCCCCc1cc(OCCCC(C)(C)C(=O)OC)cc(OCCCC(C)(C)C(=O)OC)c1`, the Change in the test filed under Rattus norvegicus [1] is reported as 8%; with Rattus norvegicus [2], -67%; in the test filed under Rattus norvegicus [3], -32%; in the test filed under Rattus norvegicus [4], -57%; in the test with Rattus norvegicus [5], 47%.
With `COC(=O)C(C)(C)CCCOc1ccc(C)c(OCCCC(C)(C)C(=O)OC)c1`, the Change in the test listed under Rattus norvegicus [1] is 4%; in the test on Rattus norvegicus [2], -64%; in the test filed under Rattus norvegicus [3], 0%; in the test filed under Rattus norvegicus [4], -55%; in the test on Rattus norvegicus [5] it was 38%.
The like results for `CC(=O)OCC(C)(C)CCCOc1ccc(OCCCC(C)(C)COC(C)=O)c(-c2ccccc2)c1` were, in that order, 19%, -36%, 0%, 0% and 602%.
